pIC50: −log10 of the molar value. The source made the active and inactive calls. No cut-off for these calls is given here.
Assays:
[1] = target: Metabotropic glutamate receptor 2 (Rattus norvegicus) (UniProt P31421); test: Ratio between EC50 of compound and glutamate measured against Metabotropic glutamate receptor 2; type: functional
Summary of the method: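 mGluR2 (rat, transient in HEK 293 cells with co-expressed Gqi9 chimera) inositol phosphate formation; EC50 from Hill fits of at least eight concentrations over 3 orders of magnitude, reported as ratio to the glutamate EC50 determined under the same conditions.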

[2] = target: Metabotropic glutamate receptor 1 (Rattus norvegicus) (UniProt P23385); test: Ratio between EC50 of compound and glutamate measured against metabotropic glutamate receptor 1; type: functional
Summary of the method: (§1)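 mGluR1a (rat, transient in LLC-PK1 or HEK 293 cells) inositol phosphate formation; EC50 from Hill fits of at least eight-point curves over 3 log units, expressed as ratio of compound EC50 to glutamate EC50 measured in the same assay.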

[3] = target: Metabotropic glutamate receptor 2 (Rattus norvegicus, UniProt P31421); test: Inhibitory activity against Metabotropic glutamate receptor 2 in the rat HEK 293 cells.; type: cell-based, HEK293
Summary of the method: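 Rat mGluR2 transiently expressed in HEK 293 cells, cotransfected with chimeric G-protein Gqi9 so the receptor couples to PLC; activity read as agonist-induced inositol phosphate formation. At least eight concentrations over 3 orders of magnitude gave full dose-response curves, Hill-equation fit giving maximal effect, EC50 (or IC50) and Hill coefficient.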

[4] = target: T1, Metabotropic glutamate receptor 1 (Rattus norvegicus, UniProt P23385); test: Inhibitory activity against Metabotropic glutamate receptor 1 in the rat LLC-PK1/HEK 293 cells.; type: cell-based, HEK293
Summary of the method: (§2)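 Rat mGluR1a transiently expressed in LLC-PK1 or HEK 293 cells; receptor activity read as agonist-induced inositol phosphate formation. At least eight agonist concentrations spanning 3 orders of magnitude gave full dose-response curves, fitted to a Hill equation for maximal effect, EC50 (or IC50) and Hill coefficient.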

[5] = target: T1, Metabotropic glutamate receptor 1; test: Inhibitory activity against Metabotropic glutamate receptor 1 in the rat LLC-PK1/HEK 293 cells.; No effect; type: cell-based; conditions: hek293; summary of the method: as §2
[6] = target: Metabotropic glutamate receptor 2 (Homo sapiens, UniProt Q14416); test: Inhibitory activity against human Metabotropic glutamate receptor 2
[7] = target: Metabotropic glutamate receptor 1 (Rattus norvegicus) (UniProt P23385); test: Ratio between the measured EC50 and the glutamate EC50 measured against Metabotropic glutamate receptor 1; No effect; type: functional; summary of the method: as §1
[8] = target: T1, Metabotropic glutamate receptor 1; test: Inhibitory activity against Metabotropic glutamate receptor 1 in the rat LLC-PK1/HEK 293 cells; type: cell-based, HEK293; summary of the method: as §2

Sequence of Metabotropic glutamate receptor 2 (Rattus norvegicus) (P31421 19-872 limits assumed): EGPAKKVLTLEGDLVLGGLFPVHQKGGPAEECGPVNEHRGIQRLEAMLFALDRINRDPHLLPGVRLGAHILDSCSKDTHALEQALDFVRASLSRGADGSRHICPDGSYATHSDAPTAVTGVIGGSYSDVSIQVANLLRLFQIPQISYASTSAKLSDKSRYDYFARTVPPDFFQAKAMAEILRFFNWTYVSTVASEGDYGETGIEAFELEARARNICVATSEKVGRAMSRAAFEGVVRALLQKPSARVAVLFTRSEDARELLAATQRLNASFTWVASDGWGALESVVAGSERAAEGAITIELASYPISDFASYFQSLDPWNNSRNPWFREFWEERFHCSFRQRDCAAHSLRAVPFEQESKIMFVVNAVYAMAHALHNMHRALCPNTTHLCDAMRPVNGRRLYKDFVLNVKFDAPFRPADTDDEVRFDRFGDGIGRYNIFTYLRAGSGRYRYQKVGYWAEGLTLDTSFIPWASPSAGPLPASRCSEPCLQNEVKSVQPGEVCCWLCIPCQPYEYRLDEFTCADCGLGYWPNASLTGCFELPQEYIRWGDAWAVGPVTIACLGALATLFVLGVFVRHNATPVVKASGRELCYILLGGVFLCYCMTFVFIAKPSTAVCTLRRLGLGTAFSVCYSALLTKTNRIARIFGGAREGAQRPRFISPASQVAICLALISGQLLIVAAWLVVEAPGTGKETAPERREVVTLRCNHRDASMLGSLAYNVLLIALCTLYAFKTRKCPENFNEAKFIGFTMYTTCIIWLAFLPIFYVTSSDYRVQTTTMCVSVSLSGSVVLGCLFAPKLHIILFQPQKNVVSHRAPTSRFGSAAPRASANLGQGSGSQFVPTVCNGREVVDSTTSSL
Sequence of Metabotropic glutamate receptor 2 (Rattus norvegicus, UniProt P31421) (P31421 whole entry): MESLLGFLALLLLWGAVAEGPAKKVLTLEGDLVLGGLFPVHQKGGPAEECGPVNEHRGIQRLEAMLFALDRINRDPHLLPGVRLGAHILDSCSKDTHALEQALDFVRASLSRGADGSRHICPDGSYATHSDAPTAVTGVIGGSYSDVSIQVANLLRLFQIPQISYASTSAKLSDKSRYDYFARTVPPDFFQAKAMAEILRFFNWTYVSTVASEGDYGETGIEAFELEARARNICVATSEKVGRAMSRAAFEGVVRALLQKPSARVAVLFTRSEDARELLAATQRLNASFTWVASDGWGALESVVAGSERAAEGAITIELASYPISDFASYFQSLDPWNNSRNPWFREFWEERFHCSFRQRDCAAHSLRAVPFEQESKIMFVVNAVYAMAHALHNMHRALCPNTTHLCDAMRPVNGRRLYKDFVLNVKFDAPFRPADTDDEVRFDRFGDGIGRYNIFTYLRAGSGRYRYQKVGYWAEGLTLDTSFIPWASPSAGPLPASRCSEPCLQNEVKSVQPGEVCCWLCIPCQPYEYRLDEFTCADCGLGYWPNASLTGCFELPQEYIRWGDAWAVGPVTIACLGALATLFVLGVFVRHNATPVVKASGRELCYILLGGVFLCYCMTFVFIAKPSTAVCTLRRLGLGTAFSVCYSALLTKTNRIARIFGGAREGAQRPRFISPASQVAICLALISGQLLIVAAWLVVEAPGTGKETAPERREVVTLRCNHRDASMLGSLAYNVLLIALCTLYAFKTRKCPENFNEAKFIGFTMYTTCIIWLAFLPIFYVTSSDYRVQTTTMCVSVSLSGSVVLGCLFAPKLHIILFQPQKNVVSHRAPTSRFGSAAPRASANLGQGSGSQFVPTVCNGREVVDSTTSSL
T1 sequence (P23385 whole entry): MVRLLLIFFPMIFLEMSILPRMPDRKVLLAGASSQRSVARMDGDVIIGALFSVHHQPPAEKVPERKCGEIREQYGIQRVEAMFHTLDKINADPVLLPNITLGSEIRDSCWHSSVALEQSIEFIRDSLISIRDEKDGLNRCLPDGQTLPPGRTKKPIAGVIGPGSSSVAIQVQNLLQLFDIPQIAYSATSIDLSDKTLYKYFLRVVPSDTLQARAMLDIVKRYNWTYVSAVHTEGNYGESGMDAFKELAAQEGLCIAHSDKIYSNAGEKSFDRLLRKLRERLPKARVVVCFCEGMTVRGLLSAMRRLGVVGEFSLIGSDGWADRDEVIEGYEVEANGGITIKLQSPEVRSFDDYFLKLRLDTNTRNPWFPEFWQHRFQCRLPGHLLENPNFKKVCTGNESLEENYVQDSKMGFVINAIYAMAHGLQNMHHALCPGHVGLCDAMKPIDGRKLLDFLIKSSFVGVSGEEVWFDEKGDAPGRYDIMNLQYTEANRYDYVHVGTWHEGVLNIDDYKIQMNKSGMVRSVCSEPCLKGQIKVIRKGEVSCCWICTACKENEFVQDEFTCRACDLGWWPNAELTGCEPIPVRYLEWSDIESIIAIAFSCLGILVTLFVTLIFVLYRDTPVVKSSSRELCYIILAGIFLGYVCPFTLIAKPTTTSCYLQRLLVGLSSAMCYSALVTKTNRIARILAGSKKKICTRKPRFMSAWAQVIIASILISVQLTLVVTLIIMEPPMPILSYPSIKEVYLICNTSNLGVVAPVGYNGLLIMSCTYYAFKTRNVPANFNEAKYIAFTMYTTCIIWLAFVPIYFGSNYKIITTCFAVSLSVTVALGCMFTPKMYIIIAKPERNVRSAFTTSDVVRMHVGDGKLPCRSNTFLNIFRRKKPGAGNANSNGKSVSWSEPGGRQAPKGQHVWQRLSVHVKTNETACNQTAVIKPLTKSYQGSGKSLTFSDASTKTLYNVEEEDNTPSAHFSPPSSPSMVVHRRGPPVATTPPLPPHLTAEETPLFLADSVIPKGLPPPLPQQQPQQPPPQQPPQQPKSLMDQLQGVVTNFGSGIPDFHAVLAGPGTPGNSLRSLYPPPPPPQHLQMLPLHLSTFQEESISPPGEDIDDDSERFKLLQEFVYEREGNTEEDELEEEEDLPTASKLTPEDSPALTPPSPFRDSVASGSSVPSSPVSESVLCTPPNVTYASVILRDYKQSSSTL
Sequence of Metabotropic glutamate receptor 1 (Rattus norvegicus) (P23385 19-1199 limits assumed): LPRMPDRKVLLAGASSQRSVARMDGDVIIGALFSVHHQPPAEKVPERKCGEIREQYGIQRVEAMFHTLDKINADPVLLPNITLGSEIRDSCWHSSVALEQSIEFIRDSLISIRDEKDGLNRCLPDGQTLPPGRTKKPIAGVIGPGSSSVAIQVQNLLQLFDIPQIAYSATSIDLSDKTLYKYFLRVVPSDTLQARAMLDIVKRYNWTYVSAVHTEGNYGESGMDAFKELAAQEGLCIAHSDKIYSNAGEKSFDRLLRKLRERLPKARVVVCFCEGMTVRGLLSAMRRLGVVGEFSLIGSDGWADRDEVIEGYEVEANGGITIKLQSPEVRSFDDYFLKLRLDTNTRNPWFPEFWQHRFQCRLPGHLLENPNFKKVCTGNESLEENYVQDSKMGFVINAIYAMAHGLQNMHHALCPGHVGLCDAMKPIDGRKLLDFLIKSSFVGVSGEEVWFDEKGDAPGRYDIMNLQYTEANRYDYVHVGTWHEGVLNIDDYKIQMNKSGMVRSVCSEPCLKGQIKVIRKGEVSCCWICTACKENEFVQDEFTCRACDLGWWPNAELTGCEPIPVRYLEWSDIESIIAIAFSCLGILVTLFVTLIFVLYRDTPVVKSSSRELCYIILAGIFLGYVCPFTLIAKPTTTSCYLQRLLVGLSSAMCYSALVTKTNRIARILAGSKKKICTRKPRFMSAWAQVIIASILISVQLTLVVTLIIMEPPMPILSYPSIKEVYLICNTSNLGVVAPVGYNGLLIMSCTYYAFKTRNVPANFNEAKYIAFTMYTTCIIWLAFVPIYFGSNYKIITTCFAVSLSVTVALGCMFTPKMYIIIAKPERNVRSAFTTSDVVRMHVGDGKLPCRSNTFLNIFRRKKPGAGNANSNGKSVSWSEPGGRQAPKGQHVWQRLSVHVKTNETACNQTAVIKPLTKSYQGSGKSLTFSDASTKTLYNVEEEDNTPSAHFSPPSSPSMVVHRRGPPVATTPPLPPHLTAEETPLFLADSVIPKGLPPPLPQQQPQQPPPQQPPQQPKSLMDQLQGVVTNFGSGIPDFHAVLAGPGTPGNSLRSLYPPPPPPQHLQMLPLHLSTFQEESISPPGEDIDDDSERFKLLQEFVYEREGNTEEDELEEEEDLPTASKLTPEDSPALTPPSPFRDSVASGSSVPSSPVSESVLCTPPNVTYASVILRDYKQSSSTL
Sequence of Metabotropic glutamate receptor 2 (Homo sapiens, UniProt Q14416) (Q14416 whole entry): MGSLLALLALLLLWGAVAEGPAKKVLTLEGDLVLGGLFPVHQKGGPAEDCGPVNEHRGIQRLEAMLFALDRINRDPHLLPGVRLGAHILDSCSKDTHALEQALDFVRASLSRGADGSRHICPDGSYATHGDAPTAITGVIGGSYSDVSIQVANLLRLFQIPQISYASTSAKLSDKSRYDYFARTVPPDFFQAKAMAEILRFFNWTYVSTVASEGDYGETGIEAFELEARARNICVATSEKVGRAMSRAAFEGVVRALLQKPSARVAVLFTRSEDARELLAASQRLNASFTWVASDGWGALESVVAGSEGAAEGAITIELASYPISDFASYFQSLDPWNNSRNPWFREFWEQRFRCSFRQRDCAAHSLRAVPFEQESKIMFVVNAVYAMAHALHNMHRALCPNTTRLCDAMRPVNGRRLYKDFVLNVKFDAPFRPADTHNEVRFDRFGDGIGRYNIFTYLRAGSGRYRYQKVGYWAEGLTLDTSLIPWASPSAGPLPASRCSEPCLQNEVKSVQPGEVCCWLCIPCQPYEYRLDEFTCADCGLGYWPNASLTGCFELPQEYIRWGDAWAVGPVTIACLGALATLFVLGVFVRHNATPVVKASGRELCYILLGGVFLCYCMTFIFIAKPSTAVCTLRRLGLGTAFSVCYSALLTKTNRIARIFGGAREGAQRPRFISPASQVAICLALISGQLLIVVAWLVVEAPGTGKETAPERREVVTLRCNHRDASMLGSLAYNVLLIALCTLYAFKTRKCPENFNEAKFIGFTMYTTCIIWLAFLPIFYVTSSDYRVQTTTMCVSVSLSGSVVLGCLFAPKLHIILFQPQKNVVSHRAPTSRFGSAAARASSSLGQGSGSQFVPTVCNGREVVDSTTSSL

Structure (SMILES) | EC50 ratio [1] | EC50 ratio [2] | also measured
N[C@]1(C(=O)O)CC[C@H](C(=O)O)C1 | 10 | 10 | –
N[C@H](C(=O)O)c1cc(O)cc(O)c1 | – | 0.53 | –
NC1(C(=O)O)C2CCC1C(C(=O)O)C2 (stereo unspecified) | > 80 | > 80 | pIC50 [3]: < 3.00; pIC50 [4]: < 3.00
NC1(C(=O)O)CC2CC1C2C(=O)O (stereo in doubt; 13) | 186 | 25 | –
N[C@H](C(=O)O)[C@@H]1C[C@H]1C(=O)O | – | 20 | –
N[C@H](C(=O)O)[C@H]1C[C@@H]1C(=O)O | 0.04 | 5 | –
N[C@@H](C[C@H](CCCC(c1ccccc1)c1ccccc1)C(=O)O)C(=O)O | – | – | IC50 [5]: Not Active; pIC50 [6]: 6.40
O=C(O)[C@H]1C[C@H](C(=O)O)N1 | > 80 | 15 | –
N[C@@H](Cn1oc(=O)[nH]c1=O)C(=O)O | > 90 | 0.02 | –
C[C@H](C[C@H](N)C(=O)O)C(=O)O | 23 | 4.6 | –
N[C@@H](CCC(=O)O)C(=O)O | 1 | 1 | –
N[C@]1(C(=O)O)C[C@H](C(=O)O)[C@H](C(=O)O)C1 | – | – | pIC50 [3]: 4.06; pIC50 [4]: 3.94; EC50 ratio [7]: inactive
N[C@H](C(=O)O)C1[C@@H](C(=O)O)[C@@H]1C(=O)O (stereo partly specified) | 0.03 | – | pIC50 [4]: 3.41
C=C(C[C@H](N)C(=O)O)C(=O)O | – | 0.7 | –
C[C@@H](C[C@H](N)C(=O)O)C(=O)O | 0.3 | 0.5 | –
CC(CC(N)C(=O)O)C(=O)O (racemic) | 0.53 | 0.65 | –
NC1(C(=O)O)CC2CCC1C2C(=O)O (stereo in doubt; 10) | > 80 | > 80 | –
C[C@@](N)(C(=O)O)[C@H]1C[C@@H]1C(=O)O | – | – | pIC50 [3]: 4.11; EC50 ratio [7]: inactive
C[C@@](N)(CCC(=O)O)C(=O)O | – | > 80 | –
C[C@@H](CC(=O)O)[C@H](N)C(=O)O | 80 | 13 | –

Structure (SMILES) | EC50 ratio [1] | EC50 ratio [2] | also measured
N[C@H](C(=O)O)c1cc(O)no1 | 25 | 0.91 | –
NC1(C(=O)O)CC2CCC1C2C(=O)O (stereo in doubt; 8) [listing 1 of 2 here] | > 80 | – | –
N[C@H](C(=O)O)C12CC(C(=O)O)(C1)C2 | > 60 | – | pIC50 [3]: < 3.52; pIC50 [4]: 4.60
N[C@@]1(C(=O)O)CC[C@H](C(=O)O)C1 | 1.2 | > 25 | –
N[C@@H](C[C@H](CC(c1ccccc1)c1ccccc1)C(=O)O)C(=O)O | – | – | IC50 [5]: Not Active; pIC50 [6]: 5.52
N[C@@]1(C(=O)O)CC[C@H]2[C@H](C(=O)O)[C@H]21 | 0.004 | – | pIC50 [4]: 3.34
N[C@@]1(C(=O)O)CC[C@@H](C(=O)O)C1 | 1.6 | 0.75 | –
NC1(C(=O)O)CC2CC1C2C(=O)O (stereo in doubt; 12) | 1.1 | 0.32 | –
N[C@H](C(=O)O)c1ccc(C(=O)O)c(O)c1 | 4 | – | pIC50 [8]: 4.40
C=C(C[C@@H](N)C(=O)O)C(=O)O | – | 14 | –
C[C@](N)(CCC(=O)O)C(=O)O | – | > 80 | –
N[C@@]1(C(=O)O)CN[C@@H](C(=O)O)C1 | 0.4 | > 80 | –
NC1(C(=O)O)CC2CCC1C2C(=O)O (stereo in doubt; 8) [listing 2 of 2 here] | – | – | pIC50 [4]: 3.52
N[C@@H](CC(C(=O)O)C(=O)O)C(=O)O | – | – | pIC50 [3]: 3.99; IC50 [5]: Not Active; EC50 ratio [7]: inactive
C[C@H](C[C@@H](N)C(=O)O)C(=O)O | 1.1 | 4.9 | –
NC1(C(=O)O)CC2CC1C2C(=O)O (stereo in doubt; 14) | 131 | 47 | –
C[C@H](CC(=O)O)[C@H](N)C(=O)O | 12 | 23 | –
CC(N)(CCC(=O)O)C(=O)O (racemic) | > 80 | – | –
C=C(CC(N)C(=O)O)C(=O)O (racemic) | 0.4 | 1.1 | –
N[C@H](C(=O)O)c1cccc(O)c1 | > 80 | 7.8 | –

From ChEMBL document CHEMBL1132716, “Agonist selectivity of mGluR1 and mGluR2 metabotropic receptors: a different environment but similar recognition of an extended glutamate conformation” (J Med Chem, 1999)
